According to ChEMBL document CHEMBL3046200, “5-(2,6-difluorobenzyl)oxymethyl-5-methyl-3-(3-methylthiophen-2-yl)- 1,2-isoxazoline as a useful rice herbicide” (J Agric Food Chem, 2005):
In brackets after ≈: the same amount, converted by molar mass. Activity calls are given as the source filed them. No cut-off for these calls is given here.

How the values were obtained:
Ludwigia prostrata [1] = assay: Herbicidal activity against Ludwigia prostrata assessed as visual damage 500 g/ha measured after 3 weeks; type: functional, organism-based
Method in brief: (§1)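 Flooded greenhouse pot test with soil of 1.5% total carbon, pH 5.6. Eight annual weed species sown at 0.5–1.0 cm in one pot, under 3 cm water at 28–33 °C day and 20–26 °C night. Compound in acetone/water (50/50 v/v) added gently to the water surface at the stated rate 5 days after transplanting.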

Cyperus difformis [2] = assay: Herbicidal activity against Cyperus difformis assessed as visual damage 500 g/ha measured after 3 weeks; type: functional, organism-based; method in brief: as §1
[3] = test system: Schoenoplectiella juncoides; assay: Herbicidal activity against Schoenoplectiella juncoides assessed as visual damage 62.5 g/ha measured after 3 weeks; type: functional, organism-based; method in brief: as §1
Echinochloa crus-galli [4] = assay: Herbicidal activity against 4 leaf stage Echinochloa crus-galli (barnyard grass) (barnyardgrass) at 250 g/ha; type: functional, organism-based
Oryza sativa [5] = assay: Toxicity in transplanted Oryza sativa (rice) assessed as visual damage 250 g/ha measured after 5 days after transplanting; type: organism-based; details: in vivo, 120 h
Method in brief: (§2)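 Transplanted rice grown in flooded greenhouse pots (3 cm water; 28–33 °C day, 20–26 °C night; soil 1.5% total carbon, pH 5.6). Compound in acetone/water (50/50 v/v) applied to the water surface at the stated rate 5 days after transplanting. Injury scored visually on a 0–100 scale.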

Echinochloa oryzicola [6] = assay: Herbicidal activity against Echinochloa oryzicola assessed as visual damage 500 g/ha measured after 3 weeks; type: functional, organism-based; method in brief: as §1
Ludwigia prostrata [7] = assay: Herbicidal activity against Ludwigia prostrata assessed as visual damage 250 g/ha measured after 3 weeks; type: functional, organism-based; method in brief: as §1
Pontederia vaginalis [8] = assay: Herbicidal activity against Monochoria vaginalis assessed as visual damage 1000 g/ha measured after 3 weeks; type: functional, organism-based; method in brief: as §1
[9] = Aquatic toxicity in Oryzias latipes (Japanese medaka); type: organism-based; details: in vivo, other: aquatic exposure
Method in brief: (§3)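 Aquatic acute toxicity, given as LC50 in mg/L of test water.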

[10] = Acute toxicity in Mus musculus (mouse); type: organism-based; details: in vivo
Method in brief: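 Acute toxicity in mice, given as LD50 in mg/kg.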

Rotala indica [11] = assay: Herbicidal activity against Rotala indica assessed as visual damage 1000 g/ha measured after 3 weeks; type: functional, organism-based; method in brief: as §1
Echinochloa crus-galli [12] = assay: Herbicidal activity against 2 to 3 leaf stage Echinochloa crus-galli (barnyard grass) (barnyardgrass) at 62.5 g/ha; type: functional, organism-based
Echinochloa oryzicola [13] = assay: Herbicidal activity against Echinochloa oryzicola assessed as visual damage 1000 g/ha measured after 3 weeks; type: functional, organism-based; method in brief: as §1
Murdannia keisak [14] = assay: Herbicidal activity against Murdannia keisak assessed as visual damage 125 g/ha measured after 3 weeks; type: functional, organism-based; method in brief: as §1
Ludwigia prostrata [15] = assay: Herbicidal activity against Ludwigia prostrata assessed as visual damage 1000 g/ha measured after 3 weeks; type: functional, organism-based; method in brief: as §1
Cyperus difformis [16] = assay: Herbicidal activity against Cyperus difformis assessed as visual damage 1000 g/ha measured after 3 weeks; type: functional, organism-based; method in brief: as §1
Rotala indica [17] = assay: Herbicidal activity against Rotala indica assessed as visual damage 250 g/ha measured after 3 weeks; type: functional, organism-based; method in brief: as §1
Cyperus difformis [18] = assay: Herbicidal activity against Cyperus difformis assessed as visual damage 62.5 g/ha measured after 3 weeks; type: functional, organism-based; method in brief: as §1
[19] = test system: Schoenoplectiella juncoides; assay: Herbicidal activity against Schoenoplectiella juncoides assessed as visual damage 125 g/ha measured after 3 weeks; type: functional, organism-based; method in brief: as §1
Cyperus difformis [20] = assay: Herbicidal activity against Cyperus difformis assessed as visual damage 125 g/ha measured after 3 weeks; type: functional, organism-based; method in brief: as §1
Pontederia vaginalis [21] = assay: Herbicidal activity against Monochoria vaginalis assessed as visual damage 500 g/ha measured after 3 weeks; type: functional, organism-based; method in brief: as §1
[22] = Genotoxicity inCricetulus griseus lung fibroblast assessed as chromosome aberration; type: toxicity, cell-based, Cricetulus griseus; details: chinese hamster
Method in brief: (§4)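 CHL (Chinese hamster lung fibroblast) cells kept in minimum essential medium with 5% fetal bovine serum. Harvested with 0.2% trypsin, seeded onto 50-mm dishes, and grown at 37 °C in humidified 5% CO₂/95% air.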

Echinochloa oryzicola [23] = assay: Herbicidal activity against Echinochloa oryzicola assessed as visual damage 125 g/ha measured after 3 weeks; type: functional, organism-based; method in brief: as §1
Ludwigia prostrata [24] = assay: Herbicidal activity against Ludwigia prostrata assessed as visual damage 125 g/ha measured after 3 weeks; type: functional, organism-based; method in brief: as §1
Rotala indica [25] = assay: Herbicidal activity against Rotala indica assessed as visual damage 125 g/ha measured after 3 weeks; type: functional, organism-based; method in brief: as §1
Oryza sativa [26] = assay: Toxicity in transplanted Oryza sativa (rice) assessed as visual damage 1000 g/ha measured after 5 days after transplanting; type: organism-based; details: in vivo, 120 h; method in brief: as §2
Echinochloa oryzicola [27] = assay: Herbicidal activity against Echinochloa oryzicola assessed as visual damage 250 g/ha measured after 3 weeks; type: functional, organism-based; method in brief: as §1
[28] = Genotoxicity in Cricetulus griseus lung fibroblast assessed as mutation; type: toxicity, cell-based; details: chinese hamster; method in brief: as §4
Ludwigia prostrata [29] = assay: Herbicidal activity against Ludwigia prostrata assessed as visual damage 62.5 g/ha measured after 3 weeks; type: functional, organism-based; method in brief: as §1
Murdannia keisak [30] = assay: Herbicidal activity against Murdannia keisak assessed as visual damage 62.5 g/ha measured after 3 weeks; type: functional, organism-based; method in brief: as §1
[31] = Aquatic toxicity in Daphnia magna; type: organism-based; details: in vivo, other: aquatic exposure; method in brief: as §3
[32] = test system: Schoenoplectiella juncoides; assay: Herbicidal activity against Schoenoplectiella juncoides assessed as visual damage 250 g/ha measured after 3 weeks; type: functional, organism-based; method in brief: as §1
Pontederia vaginalis [33] = assay: Herbicidal activity against Monochoria vaginalis assessed as visual damage 125 g/ha measured after 3 weeks; type: functional, organism-based; method in brief: as §1
Cyperus difformis [34] = assay: Herbicidal activity against Cyperus difformis assessed as visual damage 250 g/ha measured after 3 weeks; type: functional, organism-based; method in brief: as §1
Oryza sativa [35] = assay: Toxicity in transplanted Oryza sativa (rice) assessed as visual damage 125 g/ha measured after 5 days after transplanting; type: organism-based; details: in vivo, 120 h; method in brief: as §2
Oryza sativa [36] = assay: Toxicity in transplanted Oryza sativa (rice) assessed as visual damage 500 g/ha measured after 5 days after transplanting; type: organism-based; details: in vivo, 120 h; method in brief: as §2
Oryza sativa [37] = assay: Toxicity in transplanted Oryza sativa (rice) assessed as visual damage 62.5 g/ha measured after 5 days after transplanting; type: organism-based; details: in vivo, 120 h; method in brief: as §2
Murdannia keisak [38] = assay: Herbicidal activity against Murdannia keisak assessed as visual damage 250 g/ha measured after 3 weeks; type: functional, organism-based; method in brief: as §1
Rotala indica [39] = assay: Herbicidal activity against Rotala indica assessed as visual damage 500 g/ha measured after 3 weeks; type: functional, organism-based; method in brief: as §1
Pontederia vaginalis [40] = assay: Herbicidal activity against Monochoria vaginalis assessed as visual damage 250 g/ha measured after 3 weeks; type: functional, organism-based; method in brief: as §1

## Cc1ccsc1C1=NOC(C)(COCc2c(F)cccc2F)C1 (stereo not given)
Ludwigia prostrata [1]
  Activity: Active
Cyperus difformis [2]
  Activity: Active
[3]
  Activity: inactive
Echinochloa crus-galli [4]
  Activity: Active
Oryza sativa [5]
  Activity: Non-toxic
Echinochloa oryzicola [6]
  Activity: Active
Ludwigia prostrata [7]
  Activity: Active
Pontederia vaginalis [8]
  Activity: Active
[9]
  LC50: 1.9 µg/mL (≈ 5.63 µM)
[10]
  LD50: 5000 mg/kg
Rotala indica [11]
  Activity: Active
Echinochloa crus-galli [12]
  Activity: Active
Echinochloa oryzicola [13]
  Activity: Active
Murdannia keisak [14]
  Activity: inactive
Ludwigia prostrata [15]
  Activity: Active
Cyperus difformis [16]
  Activity: Active
Rotala indica [17]
  Activity: Active
Cyperus difformis [18]
  Activity: Active
[19]
  Activity: inactive
Cyperus difformis [20]
  Activity: Active
Pontederia vaginalis [21]
  Activity: Active
[22]
  Activity: Non-toxic
Echinochloa oryzicola [23]
  Activity: Active
Ludwigia prostrata [24]
  Activity: Active
Rotala indica [25]
  Activity: Active
Oryza sativa [26]
  Activity: Non-toxic
Echinochloa oryzicola [27]
  Activity: Active
[28]
  Activity: Non-toxic
Ludwigia prostrata [29]
  Activity: Active
Murdannia keisak [30]
  Activity: inactive
[31]
  LC50: 2.7 µg/mL (≈ 8 µM)
[32]
  Activity: inactive
Pontederia vaginalis [33]
  Activity: Active
Cyperus difformis [34]
  Activity: Active
Oryza sativa [35]
  Activity: Non-toxic
Oryza sativa [36]
  Activity: Non-toxic
Oryza sativa [37]
  Activity: Non-toxic
Murdannia keisak [38]
  Activity: inactive
Rotala indica [39]
  Activity: Active
Pontederia vaginalis [40]
  Activity: Active
